Positions count from the first letter of the chain named. Names and notes keep the numbering of the source.
B1: MjCobY^G8D (enzyme, Methanocaldococcus jannaschii, UniProt Q58517 1-196, looked up)
chain: MDALIMADGKGTRMGGVEKPLIKLCGRCLIDYVVSPLLKSKVNNIFIATSPNTPKTKEYINSAYKDYKNIVVIDTSGKGYIEDLNECIGYFSEPFLVVSSDLINLKSKIINSIVDYFYCIKAKTPDVEALAVMIPKEKYPNPSIDFNGLVPAGINVVSPKHGYQKEEIMVIDELIFNINTKDDLKLAEMLLKKDGL
B2: MjCobY P94A (enzyme, Methanocaldococcus jannaschii, UniProt Q58517 1-196, looked up)
chain: B1 chain with D8G, P94A
B3: MjCobY T53S (enzyme, Methanocaldococcus jannaschii, UniProt Q58517 1-196, looked up)
chain: B1 chain with D8G, T53S
B4: MjCobY P20A (enzyme, Methanocaldococcus jannaschii, UniProt Q58517 1-196, looked up)
chain: B1 chain with D8G, P20A
B5: MjCobY^G153D (enzyme, Methanocaldococcus jannaschii)
chain: B1 chain with D8G, G153D
B6: MjCobY Y80F (enzyme, Methanocaldococcus jannaschii, UniProt Q58517 1-196, looked up)
chain: B1 chain with D8G, Y80F
B7: MjCobY E18D (enzyme, Methanocaldococcus jannaschii, UniProt Q58517 1-196, looked up)
chain: B1 chain with D8G, E18D
B8: MjCobY K19A (enzyme, Methanocaldococcus jannaschii, UniProt Q58517 1-196, looked up)
chain: B1 chain with D8G, K19A
B9: MjCobY D101G (enzyme, Methanocaldococcus jannaschii, UniProt Q58517 1-196, looked up)
chain: B1 chain with D8G, D101G
B10: MjCobY D83G (enzyme, Methanocaldococcus jannaschii, UniProt Q58517 1-196, looked up)
chain: B1 chain with D8G, D83G
B11: MjCobY R13A (enzyme, Methanocaldococcus jannaschii, UniProt Q58517 1-196, looked up)
chain: B1 chain with D8G, R13A
B12: MjCobY P54A (enzyme, Methanocaldococcus jannaschii, UniProt Q58517 1-196, looked up)
chain: B1 chain with D8G, P54A

The molecules below were run against T1, MjCobY (Methanocaldococcus jannaschii, UniProt Q58517, G153D) (assay: isothermal titration calorimetry).
T1 sequence (Q58517 1-196 G153D): B1 chain with D8G, G153D
Assay type: binding
In short: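 Recombinant G153D variant purified by heat step (75°C, 15 min), ammonium sulfate, hydrophobic interaction, anion exchange and size-exclusion chromatography; dialysed at 4 °C against Tris-HCl 50 mM pH 8.0, NaCl 50 mM, MgCl2 10 mM, TCEP 4 mM. GTP in spent dialysate; 1 mM stock titrated by 27 injections into 18 µM protein dimers at 27 °C.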

| Molecule | Kd [nM] |
| --- | --- |
| Nc1nc2c(ncn2[C@@H]2O[C@H](COP(=O)(O)OP(=O)(O)OP(=O)(O)O)[C@@H](O)[C@H]2O)c(=O)[nH]1 [GTP] | 400 ± 40 |

Target: the molecule itself
Assay: SEC

| Molecule | percent dimer (Monomer:Dimer Ratio) [%] | percent monomer (Monomer:Dimer Ratio) [%] |
| --- | --- | --- |
| B1 | 67 | 33 |
| B2 | 48 | 52 |
| B3 | 24 | 76 |
| B4 | 37 | 63 |
| B5 | 46 | 54 |
| B6 | 26 | 74 |
| B7 | 60 | 40 |
| B8 | 64 | 36 |
| B9 | 66 | 34 |
| B10 | 18 | 82 |
| B11 | 86 | 14 |
| B12 | 50 | 50 |

— paper PMC3125946 (Biochemistry, 2011)
